From ChEMBL document CHEMBL1129647, “Targeting delavirdine/atevirdine resistant HIV-1: identification of (alkylamino)piperidine-containing bis(heteroaryl)piperazines as broad spectrum HIV-1 reverse transcriptase inhibitors” (J Med Chem, 1996)
pIC50, pKi: −log10 of the molar value.

How the values were obtained:
[1] = biological target: T1, Human immunodeficiency virus type 1 reverse transcriptase (Human immunodeficiency virus 1, UniProt Q72547)
[2] = biological target: T2, Human immunodeficiency virus type 1 reverse transcriptase (Human immunodeficiency virus 1, UniProt Q72547, Y181C)
[3] = biological target: T3, Human immunodeficiency virus type 1 reverse transcriptase (Human immunodeficiency virus 1, UniProt Q72547, P236L)
[4] = Clearance at an iv dose of 15.6 mg/Kg and po dose of 31.2 mg/Kg; type: ADME, organism-based; conditions: rat, in vivo
Method in brief: (§1)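 Male Sprague-Dawley rats, fasted, dosed iv and po in a crossover design with a 1 week washout between treatments (N = 3). Compound was given as a solution in propylene glycol/water (80/20, v/v) acidified with a molar excess of methanesulfonic acid. Values are the iv clearance and the absolute oral bioavailability.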

[5] = Bioavailability at an iv dose of 15.6 mg/Kg and po dose of 31.2 mg/Kg; type: ADME, organism-based; conditions: rat, in vivo, read-out: Bioavailabiility
Method in brief: as §1

[6] = test system: Human immunodeficiency virus 1; test: Concentration required to inhibit P24 production by 90% against L-697661 of HIV-1 IIIB (Y181C); type: functional
[7] = test system: Human immunodeficiency virus 1; test: Concentration required to inhibit P24 production by 90% against U-90,152 of HIV-1 MF (P236L); type: functional
[8] = test system: Human immunodeficiency virus 1; test: Concentration required to inhibit P24 production by 90% against U-90,152 of HIV-1 IIIB (L100I, M230L); type: functional
[9] = Bioavailability (dose 15 mg/kg i.v. and 30 mg/kg p.o.); type: ADME, organism-based; conditions: in vivo, po
Method in brief: as §1

[10] = Clearance at an iv dose of 15 mg/Kg and po dose of 30 mg/Kg; type: ADME, organism-based; conditions: in vivo
Method in brief: as §1

[11] = biological target: T2, Human immunodeficiency virus type 1 reverse transcriptase; test: Compound was tested for inhibition of HIV-1 Y181C cell line using poly(rA)300:oligo(dT)10 as substrate
Method in brief: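 Kinetic inhibition study on homodimeric recombinant HIV-1 RTs (WT, P236L, Y181C), varying dTTP or poly(rA):(dT)10 template:primer. Base assay: 28 °C, 10 min, pH 8.3 Tris-HCl, 10 mM MgCl2, 60 mM NaCl, 2 mM DTT, 0.05% NP-40, [3H]TTP incorporation. TCA-precipitated product collected on glass fibre filters and counted. Ki values derived.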

[12] = test system: Human immunodeficiency virus 1; test: In vitro inhibition of recombinant HIV-1 IIIB mutant P236L; type: functional, organism-based
[13] = test system: Human immunodeficiency virus 1; test: In vitro inhibition of recombinant HIV-1 IIIB mutant Y181C; type: functional, organism-based
[14] = biological target: T2, Human immunodeficiency virus type 1 reverse transcriptase; test: Compound was tested for inhibition of HIV-1 Y181C reverse transcriptase using dTTP as substrate
[15] = biological target: T3, Human immunodeficiency virus type 1 reverse transcriptase; test: Compound was tested for inhibition of HIV-1 P236L reverse transcriptase using dTTP as substrate
[16] = test system: Human immunodeficiency virus 1; test: In vitro inhibition of recombinant HIV-1 IIIB mutant WT; type: functional, organism-based
[17] = biological target: T1, Human immunodeficiency virus type 1 reverse transcriptase; test: Compound was tested for inhibition of HIV-1 WT reverse transcriptase using poly(rA)300:oligo(dT)10 as substrate
[18] = biological target: T1, Human immunodeficiency virus type 1 reverse transcriptase; test: Compound was tested for inhibition of HIV-1 WT reverse transcriptase using dTTP as substrate
[19] = biological target: T3, Human immunodeficiency virus type 1 reverse transcriptase; test: Compound was tested for inhibition of HIV-1 P236L reverse transcriptase using poly(rA)300:oligo(dT)10 as substrate
[20] = Bioavailability at an iv dose of 15 mg/Kg and po dose of 29.1 mg/Kg; type: ADME, organism-based; conditions: in vivo, read-out: Bioavailabiility
Method in brief: as §1

[21] = test system: Human immunodeficiency virus 1; test: Concentration required to inhibit P24 production by 90% against L-697,661 of HIV-1IIIB(Y181c); type: functional
[22] = test system: Human immunodeficiency virus 1; test: Concentration required to inhibit P24 production by 90% against U-90,152 of HIV-1 MF(P236L); type: functional

| SMILES | pIC50 [1] | pIC50 [2] | pIC50 [3] | IC90 [6] | IC90 [7] | IC90 [8] | other results |
| --- | --- | --- | --- | --- | --- | --- | --- |
| CC(C)Nc1ccc(Cl)nc1N(C)C1CCN(C(=O)c2cc3cc(NS(C)(=O)=O)ccc3[nH]2)CC1 | 6.44 | 5.67 | 5.77 | – | – | – | – |
| CC(C)Nc1ccnnc1N(C)C1CCN(C(=O)c2cc3cc(NS(C)(=O)=O)ccc3[nH]2)CC1 | 6.13 | 5.88 | 5.34 | – | – | – | clearance [4]: 40 mL/min/kg; bioavailability [5]: 0% |
| CN(c1ncccc1NC1CC1)C1CCN(C(=O)c2cc3cc(NS(C)(=O)=O)ccc3[nH]2)CC1 | 7.05 | 6.55 | 6.68 | 4400 nM | > 10000 nM | – | – |
| CCNc1cccnc1N(CC)C1CCN(C(=O)c2cc3cc(NS(=O)(=O)C(C)C)ccc3[nH]2)CC1 | 6.35 | 6.18 | 6.48 | – | – | – | – |
| CCN(c1nc(F)ccc1NC(C)(C)C)C1CCN(C(=O)c2cc3cc(NS(C)(=O)=O)ccc3[nH]2)CC1 | 6.14 | 5.97 | 5.98 | < 30 nM | 220 nM | 120 nM | bioavailability ([9]; rat): 17.1%; clearance ([10]; rat): 27 mL/min/kg |
| CCC(C)(C)Nc1cccnc1N(C)C1CCN(C(=O)c2cc3cc(NS(C)(=O)=O)ccc3[nH]2)CC1 | 6.46 | 6.28 | 5.48 | – | – | – | – |
| CCNc1cccnc1N(CC)C1CCN(C(=O)c2cc3cc(NS(=O)(=O)N4CCN(C)CC4)ccc3[nH]2)CC1 | 6.62 | 5.95 | 6.36 | – | – | – | – |
| CN(c1ncccc1NC1(C)CC1)C1CCN(C(=O)c2cc3cc(NS(C)(=O)=O)ccc3[nH]2)CC1 | 6.80 | 6.43 | 5.84 | 2300 nM | > 300 nM | – | – |
| CCCN(c1ncccc1NC(C)(C)C)C1CCN(C(=O)c2cc3cc(NS(C)(=O)=O)ccc3[nH]2)CC1 | 6.32 | 5.61 | 5.84 | 30 nM | 320 nM | 110 nM | – |
| CCN(c1ncccc1NC(C)(C)C)C1CCN(C(=O)c2cc3cc(NC(=O)N4CCN(C)CC4)ccc3[nH]2)CC1 | 6.66 | 6.21 | 6.43 | 50 nM | 160 nM | 160 nM | bioavailability ([9]; rat): 35.1%; clearance ([10]; rat): 61 mL/min/kg |
| CCCN(c1ncccc1NCC)C1CCN(C(=O)c2cc3cc(NS(C)(=O)=O)ccc3[nH]2)CC1 | 6.82 | 6.02 | 6.28 | – | – | – | – |
| CCN(c1ncccc1NC(C)(C)C)C1CCN(C(=O)c2cc3cc(NS(=O)(=O)N4CCN(C)CC4)ccc3[nH]2)CC1 | 6.10 | 5.74 | 5.90 | < 30 nM | 340 nM | 140 nM | bioavailability ([9]; rat): 32%; clearance ([10]; rat): 73.7 mL/min/kg |
| CCCNc1cccnc1N(CC)C1CCN(C(=O)c2cc3cc(NS(C)(=O)=O)ccc3[nH]2)CC1 | 6.89 | 6.35 | 6.55 | 140 nM | 400 nM | – | – |
| CCNc1cccnc1N(CC)C1CCN(C(=O)c2cc3cc(NS(C)(=O)=O)ccc3[nH]2)CC1 | 6.34 | 6.06 | 6.27 | 180 nM | 310 nM | 80 nM | bioavailability ([9]; rat): 2.8%; clearance ([10]; rat): 66.6 mL/min/kg |
| CCN(c1nc(F)ccc1NC(C)C)C1CCN(C(=O)c2cc3cc(NS(C)(=O)=O)ccc3[nH]2)CC1 | 6.34 | 6.06 | 6.27 | 140 nM | 300 nM | 110 nM | – |
| CCNc1cccnc1N(CC)C1CCN(C(=O)c2cc3cc(NC(=O)N4CCN(C)CC4)ccc3[nH]2)CC1 | 6.85 | 5.91 | 6.62 | – | – | – | – |
| CN(c1nc(F)ccc1NC(C)(C)C)C1CCN(C(=O)c2cc3cc(NS(C)(=O)=O)ccc3[nH]2)CC1 | 6.28 | 6.14 | 5.72 | 440 nM | 2600 nM | 1600 nM | – |

| SMILES | pIC50 [1] | pIC50 [2] | pIC50 [3] | IC90 [6] | IC90 [7] | IC90 [8] | other results |
| --- | --- | --- | --- | --- | --- | --- | --- |
| CCN(c1ncccc1NC(C)C)C1CCN(C(=O)c2cc3cc(NS(C)(=O)=O)ccc3[nH]2)CC1 | 6.60 | 6.40 | 6.70 | – | – | – | – |
| CCN(c1nc(F)ccc1NC(C)(C)C)C1CCN(C(=O)c2cc3cc(NS(=O)(=O)N4CCN(C)CC4)ccc3[nH]2)CC1 | 6.08 | 5.68 | 5.96 | 150 nM | 290 nM | 290 nM | bioavailability ([9]; rat): 54%; clearance ([10]; rat): 61 mL/min/kg |
| CC(C)Nc1cccnc1N(C)C1CCN(C(=O)c2cc3ccc(CO)cc3[nH]2)CC1 | 6.77 | 6.31 | 6.43 | – | – | – | – |
| CCN(c1ncccc1NC(C)C)C1CCN(C(=O)c2cc3cc(NC(=O)N4CCN(C)CC4)ccc3[nH]2)CC1 | 6.85 | 6.39 | 6.74 | 50 nM | 240 nM | 110 nM | bioavailability ([9]; rat): 21.3%; clearance ([10]; rat): 50 mL/min/kg |
| CCN(c1nc(F)ccc1NC(C)(C)C)C1CCN(C(=O)c2cc3cc(NC(=O)N4CCN(C)CC4)ccc3[nH]2)CC1 | – | – | – | 130 nM | 160 nM | 140 nM | pKi [11]: 5.52; pIC50 [12]: 6.37; pIC50 [13]: 6.10; pKi [14]: 5.59; pKi [15]: 5.69; bioavailability ([9]; eutheria): 42%; pIC50 [16]: 6.68; clearance [10]: 16 mL/min/kg; pKi [17]: 5.79; pKi [18]: 5.90; pKi [19]: 5.76 |
| CCN(c1ncccc1NC(C)C)C1CCN(C(=O)c2cc3cc(NS(=O)(=O)N4CCN(C)CC4)ccc3[nH]2)CC1 | 6.42 | 6.11 | 6.24 | 170 nM | 300 nM | – | bioavailability ([9]; rat): 8%; clearance ([10]; rat): 89 mL/min/kg |
| CN(c1ncccc1NC(C)(C)C)C1CCN(C(=O)c2cc3cc(NS(C)(=O)=O)ccc3[nH]2)CC1 | – | – | – | 220 nM | 5400 nM | 830 nM | bioavailability [20]: 44% |
| CCCN(c1ncccc1NC(C)C)C1CCN(C(=O)c2cc3cc(NC(=O)N4CCN(C)CC4)ccc3[nH]2)CC1 | 6.72 | 6.07 | 6.40 | – | – | – | – |
| CC(C)Nc1cccnc1N(C)C1CCN(C(=O)c2cc3ccc(OCCOCCOCCO)cc3[nH]2)CC1 | 6.52 | 6.11 | 6.39 | – | – | – | – |
| CN(c1ncccc1NCC1CC1)C1CCN(C(=O)c2cc3cc(NS(C)(=O)=O)ccc3[nH]2)CC1 | 6.28 | 5.54 | 4.84 | – | – | – | – |
| CCN(c1nc(Cl)ccc1NC(C)(C)C)C1CCN(C(=O)c2cc3cc(NS(C)(=O)=O)ccc3[nH]2)CC1 | 5.99 | 5.52 | 5.82 | – | – | – | IC90 [21]: > 300 nM; IC90 [22]: 240 nM |
| CCNc1cccnc1N(CC)C1CCN(C(=O)c2cc3cc(NS(=O)(=O)CC)ccc3[nH]2)CC1 | 6.40 | 6.32 | 6.59 | – | – | – | – |
| CCNc1cccnc1N(C(C)C)C1CCN(C(=O)c2cc3cc(NS(C)(=O)=O)ccc3[nH]2)CC1 | 6.42 | 5.44 | 5.59 | – | – | – | – |
| CCCN(c1ncccc1NC(C)C)C1CCN(C(=O)c2cc3cc(NS(C)(=O)=O)ccc3[nH]2)CC1 | 6.62 | 6.21 | 6.62 | 60 nM | 220 nM | – | – |
| CC(C)Nc1cccnc1N(C1CC1)C1CCN(C(=O)c2cc3ccccc3[nH]2)CC1 | 6.15 | 5.64 | 6.23 | – | – | – | – |
| CCc1cc(NCc2nc3c(Cl)ccc(Cl)c3o2)c(O)nc1C [L-697661] | 6.10 | < 4.22 | 6.96 | > 10000 nM | 430 nM | 4000 nM | – |
